Assay results taken from ChEMBL document CHEMBL1795237, “Total synthesis of largazole and analogues: HDAC inhibition, antiproliferative activity and metabolic stability” (Bioorg Med Chem, 2011).
The source made the active and inactive calls. No cut-off for these calls is given here.

Tests used:
[1] = Half life in mouse liver homogenates at 100 uM by UPLC/MS analysis; assay type: ADME, tissue-based
How it was run: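 Compound added to preincubated murine liver homogenate (tissue broken up in 10 mM Tris pH 7.4, 1:3 w:v) at 37 °C, final 100 μM. Samples taken at 0, 15, 30, 45, 60, 120 min, quenched in methanol, centrifuged 10,000g to remove protein. Supernatant analyzed by reversed-phase C18 UPLC with MeOH/water/0.05% TFA gradient; parent ions monitored by ESI MS selected ion recording.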

[2] = biological target: T1, Histone deacetylase (Homo sapiens) (UniProt Q13547+O15379+Q9UBN7+Q92769+Q9UQL6+Q8WUI4+Q9BY41+Q96DB2+P56524+Q9UKV0+Q969S8); details: MDA-MB-231, 100 nM
[3] = biological target: T1, Histone deacetylase (Homo sapiens); details: MCF7, 100 nM
MCF7 = test: Growth inhibition of human MCF7 cells; assay type: functional
[4] = biological target: T1, Histone deacetylase (Homo sapiens); details: SKBr3, 100 nM

Compound | half-life at 100 µM [1] | inhibition [2] | inhibition [3] | GI (MCF7) | inhibition [4]
CC(C)[C@@H]1NC(=O)[C@]2(C)CSC(=N2)c2csc(n2)CNC(=O)C[C@@H](/C=C/CCS)OC1=O [LARGAZOLE THIOL] | 51 min | – | – | – | –
CCCCCCCC(=O)SCC/C=C/[C@@H]1CC(=O)NCc2nc(cs2)C2=N[C@@](C)(CS2)C(=O)N[C@@H](C(C)C)C(=O)O1 [LARGAZOLE] | ≤ 5 min | Active | Active | 5 nM | Active
CC(C)[C@H]1NC(=O)[C@]2(C)CSC(=N2)c2csc(n2)[C@@H](Cc2ccccc2)NC(=O)C[C@@H](/C=C/CCS)OC1=O | – | – | – | 377 nM | –
CC(C)[C@H]1NC(=O)C(C)(C)NC(=O)c2csc(n2)CNC(=O)C[C@@H](/C=C/CCS)OC1=O | ≤ 5 min | – | – | > 10000 nM | –
C[C@@]12CSC(=N1)c1csc(n1)CNC(=O)C[C@@H](/C=C/CCS)OC(=O)CNC2=O | 32 min | – | – | 2458 nM | –
C[C@@]12CSC(=N1)c1csc(n1)CNC(=O)C[C@@H](/C=C/CCS)OC(=O)CCNC2=O | ≤ 5 min | – | – | 5900 nM | –
CC(C)[C@H]1NC(=O)[C@]2(C)CSC(=N2)c2csc(n2)CNC(=O)C[C@@H](/C=C/CCS)OC1=O [LARGAZOLE THIOL] | – | inactive | inactive | 277 nM | inactive
